Results published in ChEMBL document CHEMBL1152560, “Substituted 2-arylbenzothiazoles as kinase inhibitors: hit-to-lead optimization” (Bioorg Med Chem, 2009).

Legend:
[1] = biological target: T1, Lymphokine-activated killer T-cell-originated protein kinase (Homo sapiens) (UniProt Q96KB5); test: Residual activity of PBK at 10 uM by microplate scintillation counting
T1 sequence (whole entry): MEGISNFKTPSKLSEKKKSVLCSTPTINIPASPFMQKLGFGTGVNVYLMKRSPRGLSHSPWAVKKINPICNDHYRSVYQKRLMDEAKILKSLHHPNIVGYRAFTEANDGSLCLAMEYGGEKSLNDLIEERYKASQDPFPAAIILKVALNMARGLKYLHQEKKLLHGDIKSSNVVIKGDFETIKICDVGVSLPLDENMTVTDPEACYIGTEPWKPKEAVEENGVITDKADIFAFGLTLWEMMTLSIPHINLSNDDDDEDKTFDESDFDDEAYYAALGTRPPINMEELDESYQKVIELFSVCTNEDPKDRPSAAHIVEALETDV

[2] = biological target: Focal adhesion kinase 1 (Homo sapiens) (UniProt Q05397); test: Residual activity of FAK at 10 uM by microplate scintillation counting
[3] = biological target: Serine/threonine-protein kinase 26 (Homo sapiens) (UniProt Q9P289); test: Residual activity of MST4 at 0.1 uM by microplate scintillation counting
[4] = biological target: Eukaryotic translation initiation factor 2-alpha kinase 1 (Homo sapiens) (UniProt Q9BQI3); test: Residual activity of HRI at 10 uM by microplate scintillation counting
[5] = biological target: Serine/threonine-protein kinase WNK3 (Homo sapiens) (UniProt Q9BYP7); test: Residual activity of WNK3 at 1 uM by microplate scintillation counting
Aurora kinase B = Aurora kinase B (Homo sapiens, UniProt Q96GD4); test: Inhibition of Aurora-B by microplate scintillation counting
Outline: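 Substrates: tetra(LRRWSLG) for Aurora A/B; poly(Ala,Glu,Lys,Tyr)6:2:5:1 for PDGFRβ; poly(Glu,Tyr)4:1 for TIE2 and VEGFR2. Stopped with 2% H3PO4.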

[6] = biological target: T2, Megakaryocyte-associated tyrosine-protein kinase (Homo sapiens) (UniProt P42679); test: Residual activity of MATK at 1 uM by microplate scintillation counting
T2 sequence (whole entry): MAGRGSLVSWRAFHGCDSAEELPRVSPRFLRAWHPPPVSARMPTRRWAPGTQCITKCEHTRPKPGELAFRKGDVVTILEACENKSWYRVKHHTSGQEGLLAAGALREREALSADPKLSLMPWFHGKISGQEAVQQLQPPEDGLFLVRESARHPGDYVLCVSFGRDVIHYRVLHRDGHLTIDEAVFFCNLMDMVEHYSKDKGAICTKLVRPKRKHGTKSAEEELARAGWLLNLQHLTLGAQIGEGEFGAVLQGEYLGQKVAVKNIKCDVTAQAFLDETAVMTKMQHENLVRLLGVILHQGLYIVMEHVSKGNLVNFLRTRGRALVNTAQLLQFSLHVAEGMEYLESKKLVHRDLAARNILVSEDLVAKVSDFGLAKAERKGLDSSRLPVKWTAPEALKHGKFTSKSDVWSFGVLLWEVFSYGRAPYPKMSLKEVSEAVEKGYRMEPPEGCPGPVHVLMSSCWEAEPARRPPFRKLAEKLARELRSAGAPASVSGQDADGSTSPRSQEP

[7] = biological target: T3, Inhibitor of nuclear factor kappa-B kinase subunit beta (Homo sapiens) (UniProt O14920); test: Residual activity of IKK-beta at 0.1 uM by microplate scintillation counting
T3 sequence (whole entry): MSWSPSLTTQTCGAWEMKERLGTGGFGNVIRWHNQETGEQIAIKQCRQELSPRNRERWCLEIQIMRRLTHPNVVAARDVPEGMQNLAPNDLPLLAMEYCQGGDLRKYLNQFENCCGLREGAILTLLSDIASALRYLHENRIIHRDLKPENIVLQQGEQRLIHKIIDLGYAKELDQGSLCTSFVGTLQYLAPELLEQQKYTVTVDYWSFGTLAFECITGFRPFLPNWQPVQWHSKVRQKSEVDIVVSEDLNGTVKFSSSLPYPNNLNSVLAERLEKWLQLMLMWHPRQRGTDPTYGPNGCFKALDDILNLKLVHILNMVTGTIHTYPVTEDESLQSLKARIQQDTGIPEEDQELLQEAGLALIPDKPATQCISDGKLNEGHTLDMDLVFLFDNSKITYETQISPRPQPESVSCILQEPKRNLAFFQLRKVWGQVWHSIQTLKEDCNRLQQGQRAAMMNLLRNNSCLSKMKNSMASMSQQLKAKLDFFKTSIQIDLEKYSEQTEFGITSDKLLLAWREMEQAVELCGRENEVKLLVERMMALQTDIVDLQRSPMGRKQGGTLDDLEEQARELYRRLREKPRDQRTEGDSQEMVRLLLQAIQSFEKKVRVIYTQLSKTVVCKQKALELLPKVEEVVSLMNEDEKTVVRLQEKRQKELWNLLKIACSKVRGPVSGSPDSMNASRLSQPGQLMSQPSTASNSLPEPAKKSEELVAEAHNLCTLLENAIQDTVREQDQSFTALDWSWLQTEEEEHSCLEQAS

[8] = biological target: T4, Testis-specific serine/threonine-protein kinase 1 (Homo sapiens) (UniProt Q9BXA7); test: Residual activity of TSSK1 at 0.1 uM by microplate scintillation counting
T4 sequence (whole entry): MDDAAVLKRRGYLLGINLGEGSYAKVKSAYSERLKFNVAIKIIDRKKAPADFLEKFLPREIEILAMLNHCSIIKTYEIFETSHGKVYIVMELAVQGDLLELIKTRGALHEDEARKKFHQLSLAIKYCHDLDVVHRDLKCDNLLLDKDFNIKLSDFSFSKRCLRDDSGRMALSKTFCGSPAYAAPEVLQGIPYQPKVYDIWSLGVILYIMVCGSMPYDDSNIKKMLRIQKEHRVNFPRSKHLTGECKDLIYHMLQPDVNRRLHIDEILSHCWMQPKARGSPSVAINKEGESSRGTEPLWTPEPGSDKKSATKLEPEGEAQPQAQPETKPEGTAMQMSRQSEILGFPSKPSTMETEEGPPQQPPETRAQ

[9] = biological target: Glycogen synthase kinase-3 alpha (Homo sapiens) (UniProt P49840); test: Residual activity of GSK3alpha at 10 uM by microplate scintillation counting
[10] = biological target: Protein kinase C delta type (Homo sapiens) (UniProt Q05655); test: Residual activity of PKCdelta at 1 uM by microplate scintillation counting
Sequence of Protein kinase C delta type (Homo sapiens) (Q05655 whole entry, looked up): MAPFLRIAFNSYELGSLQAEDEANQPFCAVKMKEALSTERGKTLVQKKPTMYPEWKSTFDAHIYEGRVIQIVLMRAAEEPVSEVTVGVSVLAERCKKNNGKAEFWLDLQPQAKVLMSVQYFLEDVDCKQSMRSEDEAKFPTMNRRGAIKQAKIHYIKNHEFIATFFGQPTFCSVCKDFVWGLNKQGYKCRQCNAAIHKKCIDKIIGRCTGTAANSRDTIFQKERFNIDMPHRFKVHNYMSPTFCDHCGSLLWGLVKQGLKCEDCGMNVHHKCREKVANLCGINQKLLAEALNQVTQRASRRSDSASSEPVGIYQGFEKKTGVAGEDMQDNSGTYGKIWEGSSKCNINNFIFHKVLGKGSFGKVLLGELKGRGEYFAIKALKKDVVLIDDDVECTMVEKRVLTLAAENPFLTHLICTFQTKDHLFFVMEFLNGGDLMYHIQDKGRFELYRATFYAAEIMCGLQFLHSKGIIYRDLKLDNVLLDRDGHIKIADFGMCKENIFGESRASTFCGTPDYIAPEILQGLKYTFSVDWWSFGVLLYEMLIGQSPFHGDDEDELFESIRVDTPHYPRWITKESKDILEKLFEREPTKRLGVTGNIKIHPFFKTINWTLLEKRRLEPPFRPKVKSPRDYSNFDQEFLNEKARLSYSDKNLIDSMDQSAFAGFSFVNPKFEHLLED

Sequence of Glycogen synthase kinase-3 alpha (Homo sapiens) (P49840 2-483 limits assumed): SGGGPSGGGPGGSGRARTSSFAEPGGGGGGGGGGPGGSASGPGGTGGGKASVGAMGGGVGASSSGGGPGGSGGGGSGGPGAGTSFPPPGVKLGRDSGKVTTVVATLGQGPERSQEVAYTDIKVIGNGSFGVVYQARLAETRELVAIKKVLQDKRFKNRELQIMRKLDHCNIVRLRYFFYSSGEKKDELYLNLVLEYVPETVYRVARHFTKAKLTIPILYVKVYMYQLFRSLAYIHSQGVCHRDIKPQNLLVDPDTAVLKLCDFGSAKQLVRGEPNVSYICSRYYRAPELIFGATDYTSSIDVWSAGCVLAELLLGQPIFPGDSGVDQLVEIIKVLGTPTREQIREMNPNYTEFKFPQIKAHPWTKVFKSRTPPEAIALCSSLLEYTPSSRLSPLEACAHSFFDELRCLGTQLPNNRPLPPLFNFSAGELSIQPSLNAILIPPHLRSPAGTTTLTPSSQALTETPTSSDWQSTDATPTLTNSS
Sequence of Focal adhesion kinase 1 (Homo sapiens) (Q05397 2-1052 limits assumed): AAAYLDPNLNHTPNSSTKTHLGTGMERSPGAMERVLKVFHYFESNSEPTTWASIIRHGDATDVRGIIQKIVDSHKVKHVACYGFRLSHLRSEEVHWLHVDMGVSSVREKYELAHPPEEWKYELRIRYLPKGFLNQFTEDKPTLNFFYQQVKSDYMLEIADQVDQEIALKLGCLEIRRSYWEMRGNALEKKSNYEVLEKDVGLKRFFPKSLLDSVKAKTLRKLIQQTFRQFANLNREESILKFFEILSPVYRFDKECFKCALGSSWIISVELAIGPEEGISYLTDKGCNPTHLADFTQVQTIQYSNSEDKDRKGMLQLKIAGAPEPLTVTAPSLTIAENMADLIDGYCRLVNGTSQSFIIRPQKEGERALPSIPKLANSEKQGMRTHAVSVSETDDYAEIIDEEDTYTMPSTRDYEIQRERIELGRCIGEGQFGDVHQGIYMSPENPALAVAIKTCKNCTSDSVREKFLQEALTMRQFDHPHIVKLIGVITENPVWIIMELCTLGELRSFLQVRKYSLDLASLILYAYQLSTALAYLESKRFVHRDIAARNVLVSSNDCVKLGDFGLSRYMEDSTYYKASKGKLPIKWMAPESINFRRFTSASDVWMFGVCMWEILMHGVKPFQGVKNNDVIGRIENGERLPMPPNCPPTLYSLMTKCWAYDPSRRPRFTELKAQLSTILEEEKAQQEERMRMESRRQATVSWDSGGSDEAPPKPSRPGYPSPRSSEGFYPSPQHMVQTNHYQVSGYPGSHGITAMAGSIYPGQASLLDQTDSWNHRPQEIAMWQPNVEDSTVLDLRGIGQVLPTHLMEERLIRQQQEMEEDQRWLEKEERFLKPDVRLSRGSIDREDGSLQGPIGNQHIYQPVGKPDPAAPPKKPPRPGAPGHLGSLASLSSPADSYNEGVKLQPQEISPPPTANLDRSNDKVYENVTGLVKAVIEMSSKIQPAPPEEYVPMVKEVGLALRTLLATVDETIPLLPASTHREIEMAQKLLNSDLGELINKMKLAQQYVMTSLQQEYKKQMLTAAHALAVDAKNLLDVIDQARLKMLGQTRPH
Sequence of Eukaryotic translation initiation factor 2-alpha kinase 1 (Homo sapiens) (Q9BQI3 whole entry): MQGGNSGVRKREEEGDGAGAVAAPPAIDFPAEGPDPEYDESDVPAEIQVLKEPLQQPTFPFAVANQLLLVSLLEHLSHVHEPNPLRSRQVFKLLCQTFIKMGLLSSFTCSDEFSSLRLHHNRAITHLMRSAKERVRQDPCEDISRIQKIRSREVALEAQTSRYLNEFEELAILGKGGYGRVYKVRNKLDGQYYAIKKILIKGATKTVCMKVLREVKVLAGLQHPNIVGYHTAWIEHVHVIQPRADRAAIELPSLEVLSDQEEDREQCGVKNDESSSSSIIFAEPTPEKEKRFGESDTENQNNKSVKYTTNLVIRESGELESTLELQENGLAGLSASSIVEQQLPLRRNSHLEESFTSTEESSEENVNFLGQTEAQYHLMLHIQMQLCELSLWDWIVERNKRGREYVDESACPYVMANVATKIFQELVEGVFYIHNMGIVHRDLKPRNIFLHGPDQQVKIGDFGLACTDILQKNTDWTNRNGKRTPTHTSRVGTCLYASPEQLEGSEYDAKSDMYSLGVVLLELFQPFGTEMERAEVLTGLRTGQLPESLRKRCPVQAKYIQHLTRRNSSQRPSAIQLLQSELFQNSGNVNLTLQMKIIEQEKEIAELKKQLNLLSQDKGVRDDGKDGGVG
Sequence of Serine/threonine-protein kinase WNK3 (Homo sapiens) (Q9BYP7 whole entry): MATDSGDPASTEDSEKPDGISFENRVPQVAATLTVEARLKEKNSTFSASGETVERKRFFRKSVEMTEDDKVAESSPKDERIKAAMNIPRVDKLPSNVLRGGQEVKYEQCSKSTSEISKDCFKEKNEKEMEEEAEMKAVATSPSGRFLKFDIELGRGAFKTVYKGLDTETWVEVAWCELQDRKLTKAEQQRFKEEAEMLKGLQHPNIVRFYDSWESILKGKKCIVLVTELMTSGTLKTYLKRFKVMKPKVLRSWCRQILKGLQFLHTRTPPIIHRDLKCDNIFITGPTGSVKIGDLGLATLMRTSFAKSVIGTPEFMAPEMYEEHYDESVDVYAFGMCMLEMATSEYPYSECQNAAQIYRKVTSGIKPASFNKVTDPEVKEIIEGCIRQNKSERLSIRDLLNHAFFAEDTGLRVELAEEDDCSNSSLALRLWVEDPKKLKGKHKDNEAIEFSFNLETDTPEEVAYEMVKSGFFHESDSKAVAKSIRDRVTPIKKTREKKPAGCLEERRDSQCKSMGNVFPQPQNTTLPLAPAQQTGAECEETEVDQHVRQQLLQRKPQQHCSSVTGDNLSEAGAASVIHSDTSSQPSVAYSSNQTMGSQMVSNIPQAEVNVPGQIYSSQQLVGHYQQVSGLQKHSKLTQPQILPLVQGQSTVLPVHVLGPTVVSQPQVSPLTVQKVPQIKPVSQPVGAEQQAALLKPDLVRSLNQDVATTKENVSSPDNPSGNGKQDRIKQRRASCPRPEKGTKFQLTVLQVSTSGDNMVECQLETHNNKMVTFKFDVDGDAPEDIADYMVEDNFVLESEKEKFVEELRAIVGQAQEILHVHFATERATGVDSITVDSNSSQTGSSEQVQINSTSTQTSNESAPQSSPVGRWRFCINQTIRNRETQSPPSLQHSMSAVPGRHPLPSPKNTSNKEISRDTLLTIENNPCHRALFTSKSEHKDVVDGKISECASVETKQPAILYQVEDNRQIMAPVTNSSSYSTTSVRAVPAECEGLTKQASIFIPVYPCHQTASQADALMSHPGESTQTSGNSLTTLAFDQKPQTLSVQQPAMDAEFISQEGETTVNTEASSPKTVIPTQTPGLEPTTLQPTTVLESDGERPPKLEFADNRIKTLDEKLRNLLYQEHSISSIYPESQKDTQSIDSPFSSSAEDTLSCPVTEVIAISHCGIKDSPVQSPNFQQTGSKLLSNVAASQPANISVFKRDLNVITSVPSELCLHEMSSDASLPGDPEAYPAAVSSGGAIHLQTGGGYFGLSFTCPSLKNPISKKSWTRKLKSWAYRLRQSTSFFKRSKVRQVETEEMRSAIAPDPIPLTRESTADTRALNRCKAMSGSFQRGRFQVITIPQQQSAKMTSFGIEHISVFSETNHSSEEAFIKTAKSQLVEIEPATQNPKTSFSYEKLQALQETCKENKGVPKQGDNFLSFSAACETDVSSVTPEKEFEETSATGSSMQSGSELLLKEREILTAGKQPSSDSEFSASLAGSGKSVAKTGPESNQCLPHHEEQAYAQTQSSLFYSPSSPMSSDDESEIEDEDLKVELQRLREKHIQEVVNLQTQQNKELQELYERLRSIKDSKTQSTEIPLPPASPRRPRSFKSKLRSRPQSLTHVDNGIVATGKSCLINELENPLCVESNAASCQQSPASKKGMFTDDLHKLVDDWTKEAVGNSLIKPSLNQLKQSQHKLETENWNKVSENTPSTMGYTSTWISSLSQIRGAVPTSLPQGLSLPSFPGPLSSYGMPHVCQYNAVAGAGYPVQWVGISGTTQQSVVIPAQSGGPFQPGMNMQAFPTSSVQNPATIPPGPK
Sequence of Aurora kinase B (Q96GD4 whole entry): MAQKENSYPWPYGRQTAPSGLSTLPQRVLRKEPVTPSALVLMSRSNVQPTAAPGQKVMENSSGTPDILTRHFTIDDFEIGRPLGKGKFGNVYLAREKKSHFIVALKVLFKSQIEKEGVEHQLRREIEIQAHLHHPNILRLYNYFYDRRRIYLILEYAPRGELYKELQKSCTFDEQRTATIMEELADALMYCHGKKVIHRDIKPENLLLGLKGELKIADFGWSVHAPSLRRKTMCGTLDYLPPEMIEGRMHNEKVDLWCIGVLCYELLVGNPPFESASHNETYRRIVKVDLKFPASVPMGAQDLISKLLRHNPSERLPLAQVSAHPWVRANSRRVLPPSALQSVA

`COc1cc2c(Oc3ccc(-c4nc5ccccc5s4)cc3)ncnc2cc1OCCCN1CCN(C)CC1` showed a residual activity [1] of 102%, a residual activity [2] of 93% and a residual activity [3] of 106%. The residual activity [4] was 127%, the residual activity [5] was 64% and the IC50 (Aurora kinase B) was 63 nM. It also gave a residual activity [6] of 141%, a residual activity [7] of 96% and a residual activity [8] of 58%. It also gave a residual activity [9] of 28% and a residual activity [10] of 103%.

`COc1cc2c(Oc3ccc(-c4nc5ccccc5s4)cc3F)ncnc2cc1OCCCN1CCN(C)CC1` showed a residual activity [1] of 65%, a residual activity [2] of 84% and a residual activity [3] of 107%. For the same molecule, the residual activity [4] was 57%, the residual activity [5] was 69% and the IC50 (Aurora kinase B) was 130 nM. The residual activity [6] was 162%, the residual activity [7] was 85% and the residual activity [8] was 65%. The residual activity [9] was 27% and the residual activity [10] was 94%.

Molecule `COc1cc2c(Oc3ccc(-c4nc5ccccc5s4)cc3)ncnc2cc1OCCCN1CCCC1` has a residual activity [1] of 85%, a residual activity [2] of 93% and a residual activity [3] of 93%. For the same molecule, the residual activity [4] was 112%, the residual activity [5] was 76% and the IC50 (Aurora kinase B) was 162 nM. It also gave a residual activity [6] of 235%, a residual activity [7] of 91% and a residual activity [8] of 49%. For the same molecule, the residual activity [9] was 62% and the residual activity [10] was 93%.
